PHOSPHO1 block: PHOSPHO1 (human) inhibition. Q8TCT1. recombinant PHOSPHO1, absorbance phosphatase assay. inhibition, % at 13.3 µM. actives 1.1% (n = 290,000); in the data active means inhibition above about 60%
Efa HMGR inh: inhibitors of class II HMG-CoA reductase from Enterococcus faecalis. purified E. faecalis HMGR, NADPH absorbance 340 nm kinetic. inhibition, % at 10 µM. actives 0.41% (n = 190,000). AID 1066;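 active means inhibition above a set limit, the median over all tested compounds plus 3 SD, cut at about 9.5% in these data; inconclusive means no clear call, values can overlap the other calls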;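 further: enzyme runs in reverse so mevalonate oxidation gives rising NADPH absorbance; 0% = complete reaction with DMSO and 100% = background rate lacking mevalonate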
Runt-SMMHC FRET: blocks binding of human RUNX1 Runt domain to CBFb-SMMHC. Q01196+Q13951. Cerulean-Runt/Venus-CBFb-SMMHC FRET ratio 530/480, 1 h. inhibition, % at 20 µM. actives 0.74% (n = 220,000). AID 1434;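 active means mean inhibition across duplicate retests at 20 µM reaching about 50%, limit read from the data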;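 further: 0% = DMSO wells and 100% = wells with excess untagged CBFb-SMMHC; inhibitors lower the FRET ratio by blocking Runt binding to CBFb-SMMHC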
Target sequence (Q01196 whole entry, looked up, the tested form may be a part): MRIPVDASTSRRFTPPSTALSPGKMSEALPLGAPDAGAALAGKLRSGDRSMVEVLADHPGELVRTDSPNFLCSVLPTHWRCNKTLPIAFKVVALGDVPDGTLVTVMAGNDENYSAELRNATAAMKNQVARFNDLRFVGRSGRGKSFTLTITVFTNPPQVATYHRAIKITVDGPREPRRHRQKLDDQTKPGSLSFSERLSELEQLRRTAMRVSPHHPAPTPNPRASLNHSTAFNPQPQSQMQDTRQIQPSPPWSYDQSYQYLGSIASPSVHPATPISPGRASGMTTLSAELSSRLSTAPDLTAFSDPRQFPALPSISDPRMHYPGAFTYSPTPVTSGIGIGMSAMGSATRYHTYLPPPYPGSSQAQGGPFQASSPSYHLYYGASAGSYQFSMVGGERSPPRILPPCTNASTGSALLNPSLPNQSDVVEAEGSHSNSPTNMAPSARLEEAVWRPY
Target sequence (Q13951 whole entry, looked up, the tested form may be a part): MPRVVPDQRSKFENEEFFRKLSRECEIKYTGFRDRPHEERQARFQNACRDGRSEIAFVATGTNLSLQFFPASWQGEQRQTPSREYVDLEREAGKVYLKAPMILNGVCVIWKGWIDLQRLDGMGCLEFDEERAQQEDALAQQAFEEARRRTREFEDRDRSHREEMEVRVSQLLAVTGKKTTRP
RanGTP-Imp inh: disruptors of Ran-importin-beta complex formation – biochemical, FRET, CFP-Ran, YFP-importin-beta, homogeneous, primary screen. cell-free CFP-Ran/YFP-importin-beta FRET ratio. inhibition, % (concentration not given with the values). actives 1.1% (n = 300,000). AID 2216;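 active means more than half of the replicate wells show a fall in the fluorescence ratio signal beyond about 16%, limit read from the data, passing the limit was not always enough; inconclusive means exactly half of the replicate wells pass the set limit; inactive means fewer than half of replicates pass the limit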;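 further: 0% = DMSO wells and 100% = Ran loaded with GDP instead of GTP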
Wee1 degr inh: inhibitors of human Wee1 degradation; actives 1.2% (n = 220,000); reporter increase, % at 5 µM; HeLa Luc-Wee1K328M stability, luciferase luminescence; 100% = proteasome inhibitor MG132 effect; P30291; AID 1321;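 active means activation above the mean of all tested compounds plus 3 SD, set per screening run, cut at about 8.8% in these data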;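 further: cells exposed to compound for 20 h before luminescence read; 0% = DMSO alone and 100% = MG132 at 30 µM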
Runt-CBFb FRET: blocks binding of human RUNX1 Runt domain to CBFb | Q01196+Q13951 | Cerulean-Runt/Venus-CBFb FRET ratio 530/480, 1 h | inhibition, % at 20 µM | actives 0.46% (n = 220,000) | AID 1496;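 active means inhibition over about 50% at 20 µM in the single-dose screen, limit read from the data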;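 further: 0% = DMSO wells and 100% = excess unlabeled CBFb competitor control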
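Assay system: Cerulean-tagged RUNX1 Runt domain (FRET donor) fusion protein / Amount: 100 nM each of Venus-CBFb and Cerulean-Runt domain / Medium: Tris buffer pH 7.5 with salts and BSA / Also added: Venus-CBFb 100 nM / Schedule: 1 h complex formation plus 1 h compound treatment, room temperature / Signal: FRET fluorescence / Read-out: loss of energy transfer signal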
Active calls of the source: *. Hits are enriched below; roughly 3.4% of the tested compounds scored in any of these assays.

What do the screens show for `Cc1csc2c(=O)sc(NC(=O)c3cccs3)nc12`?
PHOSPHO1 block: 17.7; Runt-SMMHC FRET: 87.0*; RanGTP-Imp inh: 0.4; Wee1 degr inh: -1.0; Runt-CBFb FRET: 40.1

Results for CCc1ccc(-c2nc(CS(=O)CC(=O)NC3CCCCCC3)c(C)o2)cc1 (stereo unspecified) ?
PHOSPHO1 block: 12.1; RanGTP-Imp inh: 3.7

What do the screens show for `CC(=O)Nc1cc2c(cc1C(C)=O)OCCO2`?
PHOSPHO1 block: 23.4; Efa HMGR inh: -4.0; Runt-SMMHC FRET: -3.1; RanGTP-Imp inh: 5.4; Wee1 degr inh: 9.0*; Runt-CBFb FRET: 1.6

Results for O=C(CSc1nc2ccccc2n1Cc1ccccc1)N/N=C/c1ccco1 ?
PHOSPHO1 block: 13.9; Efa HMGR inh: -2.3; Runt-SMMHC FRET: 1.7; RanGTP-Imp inh: 1.1; Wee1 degr inh: 7.6; Runt-CBFb FRET: 1.1

How did COc1ccc(Cl)cc1NS(=O)(=O)c1cc(Cl)ccc1OC do in these assays?
PHOSPHO1 block: -11.5; Efa HMGR inh: -2.9; Runt-SMMHC FRET: -5.0; RanGTP-Imp inh: -1.3; Wee1 degr inh: 5.0; Runt-CBFb FRET: 0.8

What do the screens show for `COc1cc(CNn2c(C)n[nH]c2=S)cc(Cl)c1OCc1ccc(F)cc1`?
PHOSPHO1 block: 89.7*; Efa HMGR inh: 2.4; Runt-SMMHC FRET: 10.6; RanGTP-Imp inh: 3.0; Wee1 degr inh: -0.8; Runt-CBFb FRET: 15.3

Results for Oc1ccc(/C=C/c2nc(-c3ccccc3O)n(-c3ccccc3)n2)cc1 ?
PHOSPHO1 block: -5.4; Efa HMGR inh: 0.8; Runt-SMMHC FRET: 0.9; RanGTP-Imp inh: 2.9; Wee1 degr inh: -2.1; Runt-CBFb FRET: -0.5

What do the screens show for `Cc1ccc(C)c(N=Cc2cc3c(cc2[N+](=O)[O-])OCO3)c1`?
PHOSPHO1 block: -7.5; Efa HMGR inh: 0.7; Runt-SMMHC FRET: 11.4; RanGTP-Imp inh: 2.9; Wee1 degr inh: -0.6; Runt-CBFb FRET: 6.9

How did COC(=O)c1ccc(N2C(=O)CC(Sc3n[nH]c(C)n3)C2=O)cc1 (stereo unspecified) do in these assays?
PHOSPHO1 block: 84.9*; Efa HMGR inh: -0.3; Runt-SMMHC FRET: 9.7; RanGTP-Imp inh: 0.7; Wee1 degr inh: -0.3; Runt-CBFb FRET: 12.9

What do the screens show for `CCOC(=O)c1[nH]c(C)c(C(=O)c2ccc(C)cc2)c1C`?
PHOSPHO1 block: 10.8; Efa HMGR inh: 4.5; Runt-SMMHC FRET: 2.3; RanGTP-Imp inh: -0.1; Wee1 degr inh: 9.5*; Runt-CBFb FRET: -2.1

What do the screens show for `CCCCCCC(=O)NCC(=O)OCC(=O)c1ccccc1`?
PHOSPHO1 block: 16.3; Efa HMGR inh: -1.0; Runt-SMMHC FRET: 3.3; RanGTP-Imp inh: -0.7; Wee1 degr inh: 1.6; Runt-CBFb FRET: -1.2

What do the screens show for `COC(=O)c1sccc1NC(=O)c1cccc(Cl)c1`?
RanGTP-Imp inh: 7.3

How did Cc1cccn2c(=O)c3cc(C(N)=S)c(=N)n(CCCN4CCOCC4)c3nc12 do in these assays?
PHOSPHO1 block: 8.6; Efa HMGR inh: -0.6; Runt-SMMHC FRET: 88.4*; RanGTP-Imp inh: -2.3; Wee1 degr inh: 4.0; Runt-CBFb FRET: 3.5

Results for CC1(C)CC(=O)C2=C(C1)OC(N)=C(C#N)C2c1ccccc1 (stereo unspecified) ?
PHOSPHO1 block: -1.5; Efa HMGR inh: -3.8; Runt-SMMHC FRET: -0.7; RanGTP-Imp inh: inconclusive; Wee1 degr inh: 4.7; Runt-CBFb FRET: -0.5

What do the screens show for `COc1ccc(S(=O)(=O)N2CCN(C(=O)NCc3ccc(C)cc3)CC2)cc1`?
PHOSPHO1 block: 18.7; RanGTP-Imp inh: 2.6

What do the screens show for `O=C(C1=C[C@H](C2CCCCC2)C[C@H](OCCCCO)O1)N1CCN(Cc2ccccc2)CC1`?
PHOSPHO1 block: 31.7; Efa HMGR inh: 3.1; Runt-SMMHC FRET: -4.0; RanGTP-Imp inh: 4.6; Wee1 degr inh: -2.3; Runt-CBFb FRET: -0.6

Results for Cc1ccc(NC(=O)CN2C(=O)S/C(=C\c3cccn3-c3cccc(C(=O)O)c3)C2=O)c(C)c1 ?
PHOSPHO1 block: 102.3*; Efa HMGR inh: -1.8; Runt-SMMHC FRET: -14.8; RanGTP-Imp inh: 8.2; Wee1 degr inh: -3.3; Runt-CBFb FRET: -6.3

Results for CCN(CC)C(=S)SC1=CCS(=O)(=O)C1 ?
PHOSPHO1 block: -11.2; Efa HMGR inh: -4.8; Runt-SMMHC FRET: 13.3; RanGTP-Imp inh: 1.6; Wee1 degr inh: 10.1*; Runt-CBFb FRET: 2.0

What do the screens show for `O=C(NC1CCCC1)C(c1ccncc1)N(C(=O)Cc1cccs1)c1ccccc1` (stereo unspecified)?
PHOSPHO1 block: 20.0; Efa HMGR inh: 10.4*; Runt-SMMHC FRET: -0.4; RanGTP-Imp inh: -2.6; Wee1 degr inh: -1.3; Runt-CBFb FRET: 0.3

How did CCC(=O)N1CCc2cc(S(=O)(=O)N3CCCCC3CC)ccc21 (stereo unspecified) do in these assays?
PHOSPHO1 block: 32.9; RanGTP-Imp inh: 1.3

Results for COc1cc2c(cc1C1C(C#N)=C(N)OC3=C1C(=O)CC(C)(C)C3)OCO2 (stereo unspecified) ?
PHOSPHO1 block: 13.0; RanGTP-Imp inh: -1.7

How did O=C(NCC1CCCO1)C1CCCN1C(=O)Nc1ccc(Cl)cc1 (stereo unspecified) do in these assays?
PHOSPHO1 block: 60.1*; Efa HMGR inh: 3.6; Runt-SMMHC FRET: -6.6; RanGTP-Imp inh: 4.2; Wee1 degr inh: 6.0; Runt-CBFb FRET: 0.9

What do the screens show for `O=C(O)c1cc(S(=O)(=O)NC23CC4CC(CC(C4)C2)C3)ccc1Cl`?
PHOSPHO1 block: 15.6; RanGTP-Imp inh: 1.8

Results for O=C(CNC(=O)c1ccc(Br)o1)NNC(=O)c1ccccc1O ?
RanGTP-Imp inh: 2.1

How did Cc1ccc(CO/N=C\Cc2snc(Sc3ncc(C(F)(F)F)cc3Cl)c2C#N)cc1 do in these assays?
PHOSPHO1 block: 95.4*; Efa HMGR inh: -0.8; Runt-SMMHC FRET: 8.2; RanGTP-Imp inh: 2.3; Wee1 degr inh: -2.1; Runt-CBFb FRET: 1.5

What do the screens show for `Cc1ccc(NCc2nnc(SCC(=O)Nc3ncc(C)s3)n2Cc2ccco2)c(C)c1`?
PHOSPHO1 block: 73.2*; Efa HMGR inh: 2.2; Runt-SMMHC FRET: 2.4; RanGTP-Imp inh: 1.9; Wee1 degr inh: -0.2; Runt-CBFb FRET: -3.7

How did CCOC(=O)c1ccc(CC(=O)c2ccc(O)c(O)c2O)o1 do in these assays?
PHOSPHO1 block: 58.4; Efa HMGR inh: 1.7; Runt-SMMHC FRET: 30.3; RanGTP-Imp inh: -8.7; Wee1 degr inh: -0.1; Runt-CBFb FRET: 48.8

What do the screens show for `CCN(CC)S(=O)(=O)c1cccc(C(=O)Nc2cccnc2)c1`?
PHOSPHO1 block: 13.1; Efa HMGR inh: 3.5; Runt-SMMHC FRET: -5.6; RanGTP-Imp inh: -2.5; Wee1 degr inh: 2.7; Runt-CBFb FRET: 0.5

How did CCOC(=O)CCc1c(C)c2ccc(OCC(=O)N3CCOCC3)c(C)c2oc1=O do in these assays?
PHOSPHO1 block: 62.4*; RanGTP-Imp inh: -1.3

Results for NS(=O)(=O)c1ccc(CCNC(=O)CSc2nc3ccsc3c(=O)n2CC2CCC(C(=O)O)CC2)cc1 (stereo unspecified) ?
PHOSPHO1 block: 27.1; Efa HMGR inh: -4.7; Runt-SMMHC FRET: -1.4; RanGTP-Imp inh: -1.1; Wee1 degr inh: 10.7*; Runt-CBFb FRET: -1.6

Results for C[N+](C)(C)CCCN1C(=O)CCCC1=O ?
PHOSPHO1 block: 9.4; Efa HMGR inh: 1.3; Runt-SMMHC FRET: 8.4; RanGTP-Imp inh: 0.0; Wee1 degr inh: -0.7; Runt-CBFb FRET: -6.7

How did O=C(Nc1cccc(F)c1)Nc1ccnn1C1CCN(C(=O)c2cscn2)CC1 do in these assays?
PHOSPHO1 block: 19.0; RanGTP-Imp inh: 3.2

Screening results: PubChem, several laboratories
